Active and inactive are the calls of the source. The calls are words filed in the database; no cut-off is given here.
Experiments:
Trypanosoma cruzi = test: Antitrypanosomal activity against Trypanosoma cruzi strain CL Brener epimastigotes form assessed as inhibition of growth incubated for 4 days by resazurin dye based fluorescence assay; type: functional, organism-based; settings: 96 h
[1] = Cytotoxicity against rat L6 cells assessed as reduction in cell viability incubated for 6 days by resazurin dye based fluorescence assay
Method in brief: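 Rat skeletal myoblast L6 cells seeded in triplicate at 1 × 10⁴ mL⁻¹ in growth medium containing a range of compound concentrations, 6 days at 37 °C; resazurin added, 8 h further, fluorescence read. CC50 = concentration giving 50% growth inhibition; mean of triplicate experiments ± SEM.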

Hepatitis C virus [2] = test: Antiviral activity against HCV genotype 1b Con1 infected in human HuH5.2 cells assessed as reduction in viral replication incubated for 3 days by luciferase reporter gene assay; type: functional, organism-based, Hepacivirus hominis; settings: subtype 1b Con1, Huh-5-2, 72 h
Method in brief: (§1)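 Stable subgenomic replicon cell lines (Huh5-2 HCV 1b Con1 firefly luciferase; Huh7.5-3a S52, Huh7.5-4a ED43; Huh7-D2 DENV2 16681 Renilla luciferase) seeded 1×10^4 cells/well, 24 h at 37 °C, then serial compound dilutions in complete DMEM without G418 for 3 days at 37 °C. Lysate F-Luc or R-Luc (12 μM coelenterazine, pH 7.4 buffer) normalized to Bradford protein, expressed as % of DMSO control. EC50 from nonlinear regression of log concentration.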

[3] = Cytotoxicity against human HuH5.2 cells assessed as reduction in cell viability incubated for 72 hrs by measuring intracellular ATP levels
Hepatitis C virus [4] = test: Antiviral activity against HCV genotype 4a ED43 infected in human HuH7.5 cells assessed as reduction in viral replication incubated for 3 days by luciferase reporter gene assay; type: functional, organism-based, Hepacivirus hominis; settings: subtype 4a ED43, Huh7.5, 72 h; method in brief: as §1
[5] = Selectivity index, ratio of CC50 for human Huh5.2 cells to EC50 for HCV genotype 4a ED43; type: toxicity; settings: read-out: Ratio CC50/EC50
Method in brief: (§2)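 Viability read as intracellular ATP, not MTT: 10^4 Huh5-2 cells/well, after 24 h exposed to compounds 72 h at 37 °C, 5% CO2, lysed, luminescent ATP kit read, ATP normalized to protein. CC50 versus DMSO control via nonlinear regression of log concentration; mean ± SD of three independent experiments in triplicate. SI = CC50/EC50.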

[6] = Selectivity index, ratio of CC50 for human Huh5.2 cells to EC50 for HCV genotype 1b Con1; type: toxicity; settings: read-out: Ratio CC50/EC50; method in brief: as §2
Trypanosoma brucei = test: Antitrypanosomal activity against Trypanosoma brucei 221 bloodstream form assessed as inhibition of growth incubated for 4 days by resazurin dye based fluorescence assay; type: functional, organism-based; settings: Trypanosoma brucei, 221, 96 h
[7] = Selectivity index, ratio of CC50 for rat L6 cells to EC50 for Trypanosoma brucei 221 bloodstream form; type: toxicity; settings: read-out: Ratio CC50/EC50
Method in brief: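 T. brucei strain 221 bloodstream forms in modified Iscove's medium diluted to 2.5 × 10⁴ mL⁻¹, eight-point concentration curves at 37 °C; resazurin added after 48 h, further 16 h incubation; fluorescence at excitation 545 nm, emission 590 nm. EC50 and EC90 from triplicate experiments. SI = L6 CC50/EC50.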

[8] = Selectivity index, ratio of CC50 for rat L6 cells to EC50 for Trypanosoma cruzi strain CL Brener epimastigotes; type: toxicity; settings: read-out: Ratio CC50/EC50
Hepatitis C virus [9] = test: Antiviral activity against HCV genotype 3a S52 infected in human HuH7.5 cells assessed as reduction in viral replication incubated for 3 days by luciferase reporter gene assay; type: functional, organism-based, Hepacivirus hominis; settings: subtype 3a S52, Huh7.5, 72 h; method in brief: as §1
[10] = Selectivity index, ratio of CC50 for human Huh5.2 cells to EC50 for DENV2 16681; type: toxicity; settings: read-out: Ratio CC50/EC50
dengue virus type 2 = test: Antiviral activity against DENV 2 16681 infected in human HuH7 cells assessed as reduction in viral replication incubated for 3 days by luciferase reporter gene assay; type: functional, organism-based; settings: Dengue virus, 16681, Huh-7, 72 h; method in brief: as §1
[11] = Selectivity index, ratio of CC50 for human Huh5.2 cells to EC50 for HCV genotype 3a S52; type: toxicity; settings: read-out: Ratio CC50/EC50; method in brief: as §2
[12] = target: RNA-directed RNA polymerase (Hepacivirus hominis, UniProt O39930); test: Inhibition of HCV genotype 1b NS5B RNA dependent RNA polymerase; design: species or system Hepatitis C virus subtype 1b
Hepatitis C virus [13] = test: Antiviral activity against HCV genotype 4a ED43 infected in human HuH7.5 cells assessed as reduction in viral NS5A expression at 2 to 5 uM incubated for 3 days by immunofluorescence assay; type: functional, organism-based; settings: Hepacivirus hominis, subtype 4a ED43
Method in brief: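 Huh7.5-4a replicon cells given serial compound dilutions or DMSO; HCV NS5A detected by indirect immunofluorescence, nuclei stained with propidium iodide as viability control, confocal imaging.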

Hepatitis C virus [14] = test: Antiviral activity against HCV genotype 4a ED43 infected in human HuH7.5 cells assessed as reduction in viral RNA at 0.01 to 10 uM incubated for 3 days by qRT-PCR analysis; type: functional, organism-based; settings: Hepacivirus hominis, subtype 4a ED43
Method in brief: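 Huh7.5-4a replicon cells treated with serial dilutions or DMSO; (+) strand HCV RNA quantified by RT-qPCR, normalized to housekeeping gene YWHAZ mRNA, expressed as percentage of solvent-treated control.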

Nonstructural protein 5A = target: T1, Nonstructural protein 5A (Hepatitis C virus, UniProt Q5L478); test: Inhibition of HCV genotype 1b NS5A; design: species or system Hepatitis C virus subtype 1b
T1 sequence (Q5L478 whole entry): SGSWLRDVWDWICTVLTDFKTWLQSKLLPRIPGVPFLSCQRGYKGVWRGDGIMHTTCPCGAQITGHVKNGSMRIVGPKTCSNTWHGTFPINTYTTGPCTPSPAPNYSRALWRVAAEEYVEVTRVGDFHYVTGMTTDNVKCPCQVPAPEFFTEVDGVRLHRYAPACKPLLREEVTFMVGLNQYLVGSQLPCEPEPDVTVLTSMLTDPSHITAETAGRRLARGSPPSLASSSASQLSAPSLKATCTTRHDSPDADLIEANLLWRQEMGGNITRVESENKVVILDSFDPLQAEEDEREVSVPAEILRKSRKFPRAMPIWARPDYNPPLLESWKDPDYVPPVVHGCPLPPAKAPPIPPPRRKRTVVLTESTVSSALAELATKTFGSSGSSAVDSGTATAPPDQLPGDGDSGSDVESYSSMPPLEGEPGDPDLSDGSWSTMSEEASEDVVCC

Chain of RNA-directed RNA polymerase (O39930 whole entry): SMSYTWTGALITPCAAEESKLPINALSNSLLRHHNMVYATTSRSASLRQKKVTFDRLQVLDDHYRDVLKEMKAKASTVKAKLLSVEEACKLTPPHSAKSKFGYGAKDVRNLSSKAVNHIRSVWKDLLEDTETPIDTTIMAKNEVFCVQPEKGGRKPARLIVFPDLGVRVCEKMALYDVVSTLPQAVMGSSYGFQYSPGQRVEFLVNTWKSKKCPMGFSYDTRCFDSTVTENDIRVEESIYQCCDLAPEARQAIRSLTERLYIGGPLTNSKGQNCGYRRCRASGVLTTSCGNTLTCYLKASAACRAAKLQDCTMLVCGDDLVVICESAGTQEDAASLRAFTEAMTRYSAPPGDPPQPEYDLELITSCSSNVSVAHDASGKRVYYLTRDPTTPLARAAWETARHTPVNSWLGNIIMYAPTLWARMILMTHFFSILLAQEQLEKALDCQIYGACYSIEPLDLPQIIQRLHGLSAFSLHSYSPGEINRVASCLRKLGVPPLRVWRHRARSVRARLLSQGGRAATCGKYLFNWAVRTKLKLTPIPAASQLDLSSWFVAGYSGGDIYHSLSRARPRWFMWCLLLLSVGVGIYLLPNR

Compound | EC50 (Trypanosoma cruzi) [nM] | EC90 (Trypanosoma cruzi) [nM] | CC50 at 144 h [1] [nM] | EC50 (Hepatitis C virus [2]) [nM] | CC50 at 72 h [3] [nM] | EC50 (Hepatitis C virus [4]) [nM] | selectivity ratio [5] | selectivity ratio [6] | EC50 (Trypanosoma brucei) [nM] | EC90 (Trypanosoma brucei) [nM] | selectivity ratio [7] | selectivity ratio [8] | EC50 (Hepatitis C virus [9]) [nM] | selectivity ratio [10] | EC50 (dengue virus type 2) [nM] | selectivity ratio [11] | EC50 [12] [nM] | Activity (Hepatitis C virus [13]) | Activity (Hepatitis C virus [14]) | EC50 (Nonstructural protein 5A) [nM]
O=C(CN1C(=O)N(Cc2ccccc2)C2(CCCc3ccccc32)C1=O)NO (stereo not given) | 960 | 1710 | 3170 | 320 | 8900 | 70 | 127 | 28 | 50 | 77 | 63 | 3 |  |  |  |  |  |  |  | 
O=C(CN1C(=O)NC2(CCCc3ccccc32)C1=O)NO (stereo not given) | > 30000 | > 30000 | 419000 | 1410 | > 200000 | 380 | > 526 | > 142 | 710 | 1270 | 590 |  | 2370 | > 3 | 61500 | > 84 |  |  |  | 
O=C(CN1C(=O)NC2(CCc3ccccc32)C1=O)NO (stereo not given) | > 30000 | > 30000 | 268000 | 2920 | > 200000 | 580 | > 345 | > 68 | 440 | 800 | 609 |  | 2970 | > 2 | 96300 | > 67 |  |  |  | 
COc1c(-c2ccc3cc(NS(C)(=O)=O)ccc3c2)cc(-n2ccc(=O)[nH]c2=O)cc1C(C)(C)C [DASABUVIR] |  |  |  |  |  |  |  |  |  |  |  |  |  |  |  |  | 1.8 |  |  | 
O=C(CN1C(=O)CNC2(CCCCCC2)C1=O)NO |  |  |  |  |  |  |  |  | 1870 | 2530 |  |  |  |  |  |  |  |  |  | 
O=C(CN1C(=O)NC2(CCCCc3ccccc32)C1=O)NO (stereo not given) | > 30000 |  | 125000 | 250 | 198000 | 100 | 1980 | 794 | 400 | 520 | 313 |  | 80 | 12 | 16300 | 2480 |  | Active | Active | 
O=C1Cn2c(cc3ccccc32)C(=O)N1O |  |  |  | 126000 | > 200000 |  |  | > 1.6 |  |  |  |  |  |  |  |  |  |  |  | 
COC(=O)N[C@H](C(=O)N1CCC[C@H]1c1nc(-c2ccc(-c3ccc(-c4c[nH]c([C@@H]5CCCN5C(=O)[C@@H](NC(=O)OC)C(C)C)n4)cc3)cc2)c[nH]1)C(C)C [DACLATASVIR] |  |  |  |  |  |  |  |  |  |  |  |  |  |  |  |  |  |  |  | 0.002
O=C(CN1C(=O)N(Cc2ccccc2)C2(CCCCc3ccccc32)C1=O)NO (stereo not given) | 495 | 940 | 7850 | 1000 | 5450 | 120 | 45 | 5 | 13 | 18 | 604 | 16 |  |  |  |  |  |  |  | 
O=C1NC(=O)C2(CCc3ccccc32)N1 (stereo not given) | > 500000 |  | > 500000 | > 10000 | > 10000 |  |  |  | > 50000 |  |  |  |  |  |  |  |  |  |  | 
CN1C(=O)N(CC(=O)NO)C(=O)C12CCCc1ccccc12 (stereo not given) | 27600 | 42100 | 28200 | 1450 | 143000 | 210 | 682 | 99 | 1910 | 4690 | 15 | 1 |  |  |  |  |  |  | Active | 
CN1C(=O)N(CC(=O)NO)C(=O)C12CCCCc1ccccc12 (stereo not given) | 10600 | 15300 | 16400 | 1180 | 112000 | 110 | 1020 | 95 | 230 | 300 | 71 | 2 |  |  |  |  |  |  |  | 
O=C(CN1C(=O)N(Cc2ccccc2)C2(CCc3ccccc32)C1=O)NO (stereo not given) | 1700 | 3010 | 6270 | 220 | 7530 | 140 | 54 | 34 | 101 | 192 | 62 | 4 |  |  |  |  |  |  |  | 
CN1C(=O)N(CC(=O)NO)C(=O)C12CCc1ccccc12 (stereo not given) | > 30000 |  | 550000 | 1410 | 26900 | 210 | 128 | 19 | 1220 | 1930 | 451 |  |  |  |  |  |  |  |  | 
CC(C)OC(=O)[C@H](C)N[P@](=O)(OC[C@H]1O[C@@H](n2ccc(=O)[nH]c2=O)[C@](C)(F)[C@@H]1O)Oc1ccccc1 [SOFOSBUVIR] |  |  |  |  |  |  |  |  |  |  |  |  |  |  |  |  | 102 |  |  | 

— ChEMBL document CHEMBL4373658, “Scaffold hybridization strategy towards potent hydroxamate-based inhibitors of Flaviviridae viruses and Trypanosoma species” (Medchemcomm, 2019)
